Measurements as given in ChEMBL document CHEMBL4382237, “Design, Synthesis, and Biological Evaluation of 2-Nitroimidazopyrazin-one/-es with Antitubercular and Antiparasitic Activity” (J Med Chem, 2018).
≈ marks a conversion by molar mass, not a printed value.

Legend:
Giardia intestinalis = assay: Antiparasitic activity against Giardia lamblia WB trophozoites after 24 to 48 hrs by CellTiter-Glo luminescent cell viability assay; conditions: Giardia duodenalis
[1] = tested on: Mycobacterium tuberculosis; assay: Antibacterial activity against Mycobacterium tuberculosis H37Rv after 5 days under normoxic condition by resazurin dye-based fluorescence assay; type: functional, organism-based; conditions: for IC50: Mycobacterium tuberculosis, H37Rv, 120 h
Procedure, shortened: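 H37Rv grown in 7H9/ADC/glycerol/Tyloxapol to mid-exponential phase, diluted to OD600 0.001 (~2 x 10^4 CFU/mL) in 7H9S with serially diluted compound. Incubated 5 days at 37 °C, then resazurin and Tween-80 added. Fluorescence (ex 530/em 590 nm) read after 24 h, normalised to no-drug and no-bacteria wells.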

[2] = tested on: Mycobacterium tuberculosis; assay: Antibacterial activity against non-replicating Mycobacterium tuberculosis H37Rv after 5 days under hypoxic condition by resazurin dye-based fluorescence assay; type: functional; conditions: 120 h
Procedure, shortened: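 Same H37Rv inoculum (OD600 0.001, ~2 x 10^4 CFU/mL) in 7H9S with serially diluted compound. Plates held 5 days at 0.1% oxygen, then resazurin plus Tween-80 added.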

[3] = tested on: Trypanosoma brucei brucei; assay: Antiparasitic activity against bloodstream form of Trypanosoma brucei brucei strain 427 assessed as inhibition of parasitic growth at 40 uM after 48 hrs by resazurin dye-based assay relative to control; type: functional; conditions: strain 427, 48 h, read-out: GI
Staphylococcus aureus = assay: Antibacterial activity against methicillin-resistant Staphylococcus aureus ATCC […] by broth microdilution assay; type: functional
Escherichia coli = assay: Antibacterial activity against Escherichia coli ATCC 25922 by broth microdilution assay; type: functional
Procedure, shortened: (§1)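 Broth microdilution run essentially per an earlier report. MIC taken as the lowest concentration with no visible growth. Replicates typically agreed within one 2-fold dilution. The median MIC is reported, with a range where the median fell between two tested concentrations.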

Klebsiella pneumoniae = assay: Antibacterial activity against Klebsiella pneumoniae 700603 by broth microdilution assay; type: functional; procedure, shortened: as §1
Acinetobacter baumannii = assay: Antibacterial activity against Acinetobacter baumannii ATCC 19606 by broth microdilution assay; type: functional; conditions: ATCC 19606 = CIP 70.34 = JCM 6841; procedure, shortened: as §1
Pseudomonas aeruginosa = assay: Antibacterial activity against Pseudomonas aeruginosa ATCC 27853 by broth microdilution assay; type: functional; procedure, shortened: as §1
Candida albicans = assay: Antifungal activity against Candida albicans ATCC 90028 by broth microdilution assay; type: functional; procedure, shortened: as §1
Cryptococcus neoformans = assay: Antifungal activity against Cryptococcus neoformans H99 ATCC […] broth microdilution assay; type: functional; conditions: var. grubii H99 ATCC 208821; procedure, shortened: as §1
HEK293 = assay: Cytotoxicity against HEK293 cells after 24 hrs by resazurin dye-based fluorescence assay; type: cell-based; conditions: human, hek293, 24 h
Procedure, shortened: (§2)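 HEK293 (3000/well) and HepG2 (5000/well) were grown 24 h in DMEM with 10% FBS at 37 °C, 5% CO2. Cells were then exposed 24 h to a dilution series up to 100 µM (0.5% DMSO). 5 µM resazurin was added for 2 h, read at ex 560/em 590. 1% Triton X-100 served as lysis control. CC50 was derived from the curves.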

HepG2 = assay: Cytotoxicity against human HepG2 cells after 24 hrs by resazurin dye-based fluorescence assay; type: cell-based; conditions: hepg2, 24 h; procedure, shortened: as §2
[4] = tested on: Trypanosoma brucei brucei; assay: Antiparasitic activity against bloodstream form of Trypanosoma brucei brucei strain 427 after 48 hrs by resazurin dye-based assay; type: functional, organism-based; conditions: strain 427, 48 h
physchem [5] = conditions: water
physchem [6] = conditions: PBS, pH 7.4
Entamoeba histolytica = assay: Antiparasitic activity against Entamoeba histolytica HM-1:IMSS trophozoites after 24 to 48 hrs by CellTiter-Glo luminescent cell viability assay; type: functional, organism-based
Procedure, shortened: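 Axenic trophozoites were kept in TYI-S-33 with penicillin (100 U/mL) and streptomycin (100 µg/mL) and harvested in log phase. 5000 parasites per well were exposed to a final 8-point two-fold series of 0.39–50 µM, from 10 mM DMSO stocks. Plates were incubated 24–48 h at 37 °C under anaerobic conditions. ATP luminescence viability was read in triplicate. Percent inhibition is given at the highest concentration tested.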

Clostridioides difficile = assay: Antibacterial activity against Clostridium difficile 630 ATCC BAA-1382 by broth microdilution assay; type: functional; procedure, shortened: as §1
[7] = tested on: Mycobacterium tuberculosis; assay: Antibacterial activity against Mycobacterium tuberculosis H37Rv assessed as inhibition of bacterial growth at 32 ug/ml after 5 days under normoxic condition by resazurin dye-based fluorescence assay relative to control; type: functional; conditions: 120 h, read-out: GI
[8] = Metabolic stability in human liver microsomes assessed as parent compound remaining at 3 uM after 2 hrs by LC-MS/MS analysis
[9] = Metabolic stability in CD-1 mouse liver microsomes assessed as parent compound remaining at 3 uM after 2 hrs by LC-MS/MS analysis
[10] = Metabolic stability in human plasma assessed as parent compound remaining at 3 uM after 2 hrs by LC-MS/MS analysis
[11] = Metabolic stability in CD-1 mouse plasma assessed as parent compound remaining at 3 uM after 2 hrs by LC-MS/MS analysis
[12] = Protein binding in human plasma at 5 uM after 30 mins by LC-MS/MS analysis based ultrafiltration method; conditions: 0.5 h
[13] = Apparent permeability across apical to basolateral side in human Caco2 cells assessed as mean drug recovery at 2 uM after 2 hrs by lucifer yellow dye-based LC-MS/MS analysis; conditions: caco-2, 2 h

| SMILES | IC50 (Giardia intestinalis) [µM] | IC50 (Giardia intestinalis; read-out: pIC50 (converted)) [µM] | MIC [1] [µg/mL] | MIC [2] [µg/mL] | MIC (Staphylococcus aureus) [µg/mL] | MIC (Escherichia coli) [µg/mL] | MIC (Klebsiella pneumoniae) [µg/mL] | MIC (Acinetobacter baumannii) [µg/mL] | MIC (Pseudomonas aeruginosa) [µg/mL] | MIC (Candida albicans) [µg/mL] | MIC (Cryptococcus neoformans) [µg/mL] | CC50 (HEK293) [µM] | CC50 (HepG2) [µM] | IC50 ([4]; read-out: IC50) [µM] | IC50 ([4]; read-out: pIC50 (converted)) [µM] | IC50 (Entamoeba histolytica; read-out: IC50) [µM] | inhibition of growth at 32 µg/mL [7] [%] | other results |
| --- | --- | --- | --- | --- | --- | --- | --- | --- | --- | --- | --- | --- | --- | --- | --- | --- | --- | --- |
| CC(c1ccc(F)cc1)n1ccn2cc([N+](=O)[O-])nc2c1=O (stereo not given) | 2.1 | 2 | 0.5 (≈ 1.65 µM) | 4 to 6.3 (≈ 13.2 to 20.8 µM) | > 32 | > 32 | > 32 | > 32 | > 32 | > 32 | > 32 | > 100 | > 100 |  |  |  |  | inhibition of growth at 40 µM [3]: 94% |
| O=c1c2nc([N+](=O)[O-])cn2ccn1Cc1ccccn1 | 14 | 15.8 | >32 | > 32 | > 32 | > 32 | > 32 | > 32 | > 32 | > 32 | > 32 | > 100 | > 100 | 9.7 | 10 |  |  | solubility kinetic at 24 h, 200 µM (physchem [5]): 176 µM (≈ 47.7 µg/mL); solubility kinetic at 24 h, 200 µM (physchem [6]): 184 µM (≈ 49.9 µg/mL) |
| O=c1[nH]c(-c2ccccc2)cn2cc([N+](=O)[O-])nc12 | 10 | 10 | >32 | > 32 |  |  |  |  |  |  |  |  |  | 0.22 | 0.2 | > 25 |  | IC50 (Entamoeba histolytica; read-out: pIC50 (converted)): > 25.1 µM; solubility kinetic at 24 h, 200 µM (physchem [5]): 27 µM (≈ 6.92 µg/mL); solubility kinetic at 24 h, 200 µM (physchem [6]): 17 µM (≈ 4.36 µg/mL) |
| O=C(NCc1ccc(OC(F)(F)F)cc1)c1ncc([N+](=O)[O-])[nH]1 | 0.2 to 0.5 |  | >32 | > 32 |  |  |  |  |  |  |  |  |  |  |  | 2.2 to 4.5 | 60 to 75 | MIC (Clostridioides difficile): 4 to 16 µg/mL (≈ 12.1 to 48.5 µM) |
| Cc1cn2cc([N+](=O)[O-])nc2c(=O)n1Cc1ccc(OC(F)(F)F)cc1 | 5.8 | 6.31 | >32 | > 32 |  |  |  |  |  |  |  |  |  | 0.41 | 3.98 | > 50 |  | IC50 (Entamoeba histolytica; read-out: pIC50 (converted)): > 50.1 µM; Stability [8]: > 99%; Stability [9]: > 99%; Stability [10]: 92%; Stability [11]: 99%; PPB [12]: 98% |
| O=c1[nH]ccn2cc([N+](=O)[O-])nc12 | > 25 | > 25.1 | >32 | > 32 | > 32 | > 32 | > 32 | > 32 | > 32 | > 32 | > 32 | > 100 | > 100 |  |  |  |  | inhibition of growth at 40 µM [3]: 97% |
| O=c1c2nc([N+](=O)[O-])cn2ccn1CCc1ccc(OC(F)(F)F)cc1 | 1.6 | 1.58 |  | > 32 | > 32 | > 32 | > 32 | > 32 | > 32 | > 32 | > 32 | > 100 | > 100 |  |  |  | 70 | IC50 [1]: 8 µM; inhibition of growth at 40 µM [3]: 44% |
| Cc1cn2cc([N+](=O)[O-])nc2c(OCc2ccc(OC(F)(F)F)cc2)n1 | 7.4 | 7.94 | >32 | > 32 |  |  |  |  |  |  |  |  |  | > 40 | > 39.8 | 9.5 |  | IC50 (Entamoeba histolytica; read-out: pIC50 (converted)): 10 µM; Stability [8]: 69%; Stability [9]: 7.9%; Stability [10]: 94%; Stability [11]: > 99%; PPB [12]: > 99% |
| Cc1ccc(CCn2ccn3cc([N+](=O)[O-])nc3c2=O)cc1 | 3.2 | 3.16 |  | > 32 | > 32 | > 32 | > 32 | > 32 | > 32 | > 32 | > 32 | > 100 | > 100 | > 40 | > 39.8 |  | 78 | IC50 [1]: 4 µM |
| CC(C)NCC(O)COc1cccc2ccccc12 (stereo not given) [PROPRANOLOL] |  |  |  |  |  |  |  |  |  |  |  |  |  |  |  |  |  | Drug recovery [13]: 70% |
| O=C(NO)c1nc([N+](=O)[O-])cn1Cc1ccc(OC(F)(F)F)cc1 | 2.7 to 7.5 |  | >32 | > 32 |  |  |  |  |  |  |  |  |  |  |  | 10 to 45 | 60 to 75 | MIC (Clostridioides difficile): 16 to 64 µg/mL (≈ 46.2 to 185 µM) |
| Cc1ccc(Cn2ccn3cc([N+](=O)[O-])nc3c2=O)cc1 | 3.4 | 3.16 |  |  | > 32 | > 32 | > 32 | > 32 | > 32 | > 32 | > 32 |  |  |  |  | > 50 |  | MIC (Clostridioides difficile): > 64 µg/mL; Stability [8]: 97%; Stability [9]: 96%; Stability [10]: > 99%; Stability [11]: > 99% |
